Results as given in ChEMBL document CHEMBL2434884, “Natural product derived antiprotozoal agents: synthesis, biological evaluation, and structure-activity relationships of novel chromene and chromane derivatives” (J Med Chem, 2013).

Tests used:
L6 = assay: Cytotoxicity against rat L6 cells; assay type: cell-based
Method in brief: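 L6 rat skeletal myoblasts; cytotoxicity IC50 determined at the Swiss Tropical and Public Health Institute by an earlier standard protocol.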

[1] = Selectivity index, ratio of IC50 for rat L6 cells to ratio of IC50 for chloroquine/pyrimethamine-resistant erythrocytic form of Plasmodium falciparum K1; assay type: toxicity, cell-based; conditions: read-out: Selectivity Index
[2] = system: Trypanosoma brucei rhodesiense; assay: Antiprotozoal activity against trypomastigote form of Trypanosoma brucei rhodesiense STIB 900 assessed as parasite growth inhibition; assay type: functional, organism-based
Plasmodium falciparum [3] = assay: Potency index, ratio of chloroquine IC50 to compound IC50 for chloroquine/pyrimethamine-resistant erythrocytic form of Plasmodium falciparum K1; assay type: functional
Plasmodium falciparum [4] = assay: Antiprotozoal activity against chloroquine/pyrimethamine-resistant erythrocytic form of Plasmodium falciparum K1 assessed as parasite growth inhibition; assay type: functional, organism-based
Leishmania tarentolae [5] = assay: Antiprotozoal activity against promastigote form of Leishmania tarentolae P10 assessed as parasite growth inhibition after 48 hrs by MTT assay; assay type: functional, organism-based; conditions: P10, 48 h
Method in brief: (§1)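 Promastigotes of nonpathogenic lizard-infecting L. tarentolae strain P10, cultured in hemin-supplemented BHI medium; IC50 determined.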

[6] = Selectivity index, ratio of IC50 for rat L6 cells to ratio of IC50 for trypomastigote form of Trypanosoma brucei rhodesiense STIB 900; assay type: toxicity, cell-based; conditions: read-out: Selectivity Index
Trypanosoma cruzi [7] = assay: Antiprotozoal activity against intracellular amastigote form of Trypanosoma cruzi Tulahuen C4 assessed as parasite growth inhibition; assay type: functional, organism-based
Leishmania donovani [8] = assay: Antiprotozoal activity against axenic amastigote form of Leishmania donovani MHOM/ET/67/L82 assessed as parasite growth inhibition; assay type: functional, organism-based
[9] = Selectivity index, ratio of IC50 for rat L6 cells to ratio of IC50 for axenic amastigote form of Leishmania donovani MHOM/ET/67/L82; assay type: toxicity, cell-based; conditions: read-out: Selectivity Index
Trypanosoma cruzi [10] = assay: Antiprotozoal activity against Trypanosoma cruzi assessed as parasite growth inhibition; assay type: functional, organism-based
Method in brief: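 T. cruzi intracellular amastigote stage, Tulahuen C4 strain; assayed at the Swiss Tropical and Public Health Institute by an earlier standard protocol.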

Leishmania donovani [11] = assay: Antiprotozoal activity against Leishmania donovani assessed as parasite growth inhibition
Leishmania tarentolae [12] = assay: Antiprotozoal activity against Leishmania tarentolae assessed as parasite growth inhibition; assay type: functional, organism-based; method in brief: as §1

Row | Structure (SMILES) | IC50 (L6) [µM] | selectivity ratio [1] | IC50 [2] [µM] | Ratio IC50 (Plasmodium falciparum [3]) | IC50 (Plasmodium falciparum [4]) [µM] | IC50 (Leishmania tarentolae [5]) [µM] | selectivity ratio [6] | IC50 (Trypanosoma cruzi [7]) [µM] | IC50 (Leishmania donovani [8]) [µM] | selectivity ratio [9] | IC50 (Trypanosoma cruzi [10]) [µM] | IC50 (Leishmania donovani [11]) [µM] | IC50 (Leishmania tarentolae [12]) [µM]
1 | CC(NCCCc1ccccc1)c1cc2c(cc1O)OC(C)(C)C=C2 (stereo not drawn) | 27 | 1820 | 5.31 | 25 | 0.01 | 6.2 | 5.08 |  |  |  |  |  | 
2 | C/C=C(/C)C(=O)OC(C)c1cc2c(cc1OC)OC(C)(C)C=C2 (stereo not drawn) | 139 | 7.35 | 157 |  | 18.9 | 21.3 | 0.89 | 61.4 | 46.2 | 3 |  |  | 
3 | COc1cc2c(cc1C(C)OCc1ccccc1)C=CC(C)(C)O2 (stereo not drawn) | 43.9 | 4.64 | 76.1 |  | 9.48 | 1.53 | 0.58 | 45 | 21.2 | 2.1 |  |  | 
4 | COc1cc2c(cc1C(C)OCCc1ccccc1)C=CC(C)(C)O2 (stereo not drawn) | 123 | 2.08 | 180 |  | 59.9 | 1.17 | 0.69 | 56.7 | 63.5 | 1.9 |  |  | 
5 | COc1cc2c(cc1C(C)OC/C=C/c1ccccc1)C=CC(C)(C)O2 (stereo not drawn) | 64.4 |  | 94.7 |  |  | 0.86 | 0.68 | 73 | 23 | 2.8 |  |  | 
6 | COc1cc2c(cc1C(C)NC(=O)c1ccccc1)C=CC(C)(C)O2 (stereo not drawn) | 34.8 | 3.01 | 23.4 |  | 11.5 | 8.61 | 1.45 | 36.8 | 26.3 | 1.3 |  |  | 
7 | COc1cc2c(cc1C(C)NC(=O)Cc1ccccc1)C=CC(C)(C)O2 (stereo not drawn) | 86.5 | 2.79 | 103 |  | 31 | 7.69 | 0.83 | 44.7 | 53.8 | 1.6 |  |  | 
8 | COc1cc2c(cc1C(C)NC(=O)/C=C/c1ccccc1)C=CC(C)(C)O2 (stereo not drawn) | 107 |  | 35.9 |  |  | 1.78 | 2.99 | 23.1 | 26.3 | 4.1 |  |  | 
9 | COc1cc2c(cc1C(C)NCc1ccccc1)C=CC(C)(C)O2 (stereo not drawn) | 21 | 32.8 | 2.38 |  | 0.64 | 2.4 | 8.83 | 33.9 | 159 | 0.13 |  |  | 
10 | COc1cc2c(cc1C(C)NCCc1ccccc1)C=CC(C)(C)O2 (stereo not drawn) | 15.4 | 6.34 | 2.22 |  | 2.42 | 1.04 | 6.93 | 9.1 | 127 | 0.12 |  |  | 
11 | COc1cc2c(cc1C(C)NCCCc1ccccc1)C=CC(C)(C)O2 (stereo not drawn) | 1.08 | 1.27 | 1.03 |  | 0.85 | 0.22 | 1.05 | 13.6 | 101 | 0.01 |  |  | 
12 | COc1cc2c(cc1C(C)NCCCCc1ccccc1)C=CC(C)(C)O2 (stereo not drawn) | 4.73 | 3.35 | 3.15 |  | 1.41 | 0.77 | 1.5 | 4.19 | 71.7 | 0.07 |  |  | 
13 | COc1ccc(CNC(C)c2cc3c(cc2OC)OC(C)(C)C=C3)cc1 (stereo not drawn) | 14.9 | 16 | 2.42 |  | 0.93 | 9.8 | 6.13 | 33.1 | 225 | 0.07 |  |  | 
14 | COc1cc2c(cc1C(C)N[C@H](C)c1ccccc1)C=CC(C)(C)O2 (stereo partly drawn) | 15.9 | 22.1 | 2.02 |  | 0.72 | 8.61 | 7.85 |  |  |  |  |  | 
15 | COc1cc2c(cc1C(C)N[C@@H](C)c1ccccc1)C=CC(C)(C)O2 (stereo partly drawn) | 16.5 | 44.4 | 5.1 |  | 0.37 | 9.01 | 3.23 |  |  |  |  |  | 
16 | COc1cc2c(cc1C(C)NC/C=C/c1ccccc1)C=CC(C)(C)O2 (stereo not drawn) | 14.6 | 3.32 | 5.84 |  | 4.41 | 3.26 | 2.5 | 8.13 | 62.4 | 0.23 |  |  | 

Row | Structure (SMILES) | IC50 (L6) [µM] | selectivity ratio [1] | IC50 [2] [µM] | Ratio IC50 (Plasmodium falciparum [3]) | IC50 (Plasmodium falciparum [4]) [µM] | IC50 (Leishmania tarentolae [5]) [µM] | selectivity ratio [6] | IC50 (Trypanosoma cruzi [7]) [µM] | IC50 (Leishmania donovani [8]) [µM] | selectivity ratio [9] | IC50 (Trypanosoma cruzi [10]) [µM] | IC50 (Leishmania donovani [11]) [µM] | IC50 (Leishmania tarentolae [12]) [µM]
17 | CCNC(C)c1cc2c(cc1OC)OC(C)(C)C=C2 (stereo not drawn) | 176 | 22 | 22.8 |  | 8.12 | 8.76 | 7.71 | 91.5 | 365 | 0.48 |  |  | 
18 | CCCCNC(C)c1cc2c(cc1OC)OC(C)(C)C=C2 (stereo not drawn) | 52.5 | 12.6 | 8.19 |  | 4.18 | 6.25 | 6.41 | 25.2 |  |  |  |  | 
19 | CCN(CC)CCCC(C)NC(C)c1cc2c(cc1OC)OC(C)(C)C=C2 (stereo not drawn) | 41.9 | 17.5 | 1.86 |  | 2.39 | 3.24 | 22.5 | 35.5 |  |  |  |  | 
20 | COc1cc2c(cc1C(C)NCC1CCCCC1)C=CC(C)(C)O2 (stereo not drawn) | 14.5 | 5.88 | 2.16 |  | 2.46 | 0.65 | 6.69 | 12.9 | 139 | 0.1 |  |  | 
21 | COc1cc2c(cc1C(C)N1CCOCC1)C=CC(C)(C)O2 (stereo not drawn) | 157 | 15.9 | 96.2 |  | 9.92 | 12.4 | 1.63 | 110 | 148 | 1.06 |  |  | 
22 | COc1cc2c(cc1C(C)N1CCCC1)C=CC(C)(C)O2 (stereo not drawn) | 177 | 10.8 | 41.1 |  | 16.4 | 18.6 | 4.31 | 68.2 | 270 | 0.66 |  |  | 
23 | COc1cc2c(cc1C(C)N(C)CCCc1ccccc1)C=CC(C)(C)O2 (stereo not drawn) | 16.3 | 13.5 | 3.17 |  | 1.24 | 9.01 | 5.12 | 9.17 | 84.3 | 0.19 |  |  | 
24 | COc1cc2c(cc1C(C)NCc1ccccc1)CCC(C)(C)O2 (stereo not drawn) | 15.3 | 10.1 | 4.98 |  | 1.51 | 270 | 3.08 | 13.3 | 3.7 | 4.1 |  |  | 
25 | COc1cc2c(cc1C(C)NCCc1ccccc1)CCC(C)(C)O2 (stereo not drawn) | 14.5 | 5.8 | 4.15 |  | 2.49 | 126 | 3.48 | 12.1 | 1.73 | 8.4 |  |  | 
26 | COc1cc2c(cc1C(C)NCCCc1ccccc1)CCC(C)(C)O2 (stereo not drawn) | 2.63 | 1.23 | 2.27 |  | 2.13 | 129 | 1.15 | 5.35 |  |  |  |  | 
27 | COc1cc2c(cc1C(C)NCCCCc1ccccc1)CCC(C)(C)O2 (stereo not drawn) | 5.28 | 3.94 | 1.84 |  | 1.34 | 90.6 | 2.87 | 5.03 | 0.57 | 9.3 |  |  | 
28 | CCCCNC(C)c1cc2c(cc1OC)OC(C)(C)CC2 (stereo not drawn) | 59 | 18.3 | 7.82 |  | 3.22 |  | 7.54 | 38.4 | 10.8 | 5.5 |  |  | 
29 | CC(NCc1ccccc1)c1cc2c(cc1O)OC(C)(C)C=C2 (stereo not drawn) | 109 | 6760 | 6.18 | 10 | 0.02 | 12.4 | 17.7 |  |  |  |  |  | 
30 | O=C(Cn1ccnc1[N+](=O)[O-])NCc1ccccc1 [BENZNIDAZOLE] |  |  |  |  |  |  |  |  |  |  | 1.57 |  | 
31 | CCCCCCCCCCCCCCCCOP(=O)([O-])OCC[N+](C)(C)C [MILTEFOSINE] |  |  |  |  |  |  |  |  |  |  |  | 0.361 | 
32 | N=C(N)c1ccc(OCCCCCOc2ccc(C(=N)N)cc2)cc1 [PENTAMIDINE] |  |  |  |  |  |  |  |  |  |  |  |  | 0.03
